Measurements from ChEMBL document CHEMBL1667839, “Discovery of new anti-depressants from structurally novel 5-HT3 receptor antagonists: design, synthesis and pharmacological evaluation of 3-ethoxyquinoxalin-2-carboxamides” (Bioorg Med Chem Lett, 2011).

Key:
Mus musculus [1] = test: Antidepressant activity in mouse assessed as immobility time at 1 mg/kg, ip by forced swimming test; assay type: functional; conditions: route intraperitoneal
Mus musculus [2] = test: Antipsychotic activity in Swiss Albino mouse assessed as spontaneous locomotor score at 1 mg/kg, ip measured for 10 mins by actophotometer; assay type: functional; conditions: route intraperitoneal
Procedure, shortened: (§1)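 Swiss Albino mice (23 ± 2 g) given compound intraperitoneally in 10% PEG-400 in water; spontaneous locomotor activity counted in an actophotometer over 10 min as locomotor score; n = 8 per group, mean; one-way ANOVA with Dunnett's test versus vehicle-treated group.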

[3] = target: T1, 5-hydroxytryptamine receptor 3A (Cavia porcellus, UniProt O70212); test: Antagonist activity at 5-HT3 receptor in guinea pig ileum muscle; assay type: functional, tissue-based; conditions: read-out: pA2 (converted)
T1 sequence (O70212 whole entry): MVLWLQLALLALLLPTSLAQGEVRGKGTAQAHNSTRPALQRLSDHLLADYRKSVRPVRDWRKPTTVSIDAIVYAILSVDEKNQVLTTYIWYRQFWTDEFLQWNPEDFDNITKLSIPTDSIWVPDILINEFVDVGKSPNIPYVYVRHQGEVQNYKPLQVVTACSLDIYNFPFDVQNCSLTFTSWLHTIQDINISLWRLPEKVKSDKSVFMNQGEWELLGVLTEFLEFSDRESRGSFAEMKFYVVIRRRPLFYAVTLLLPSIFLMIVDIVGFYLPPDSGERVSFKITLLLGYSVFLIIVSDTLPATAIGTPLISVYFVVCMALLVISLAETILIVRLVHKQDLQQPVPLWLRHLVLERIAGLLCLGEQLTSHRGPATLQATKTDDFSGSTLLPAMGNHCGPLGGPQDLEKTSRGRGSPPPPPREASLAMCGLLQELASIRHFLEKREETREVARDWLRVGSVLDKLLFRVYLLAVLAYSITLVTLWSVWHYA
Procedure, shortened: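 Longitudinal muscle myenteric plexus preparation from ileum of male Dunkin Hartley guinea pigs (350-400 g); antagonism measured against the 5-HT3 agonist 2-methyl-5-HT and expressed as pA2 by literature methods; mean of two separate experiments.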

Mus musculus [4] = test: Antipsychotic activity in Swiss Albino mouse assessed as spontaneous locomotor score at 2 mg/kg, ip measured for 10 mins by actophotometer; assay type: functional; conditions: route intraperitoneal; procedure, shortened: as §1
Mus musculus [5] = test: Antipsychotic activity in Swiss Albino mouse assessed as spontaneous locomotor score at 0.5 mg/kg, ip measured for 10 mins by actophotometer; assay type: functional; conditions: route intraperitoneal; procedure, shortened: as §1
Mus musculus [6] = test: Antidepressant activity in Swiss Albino mouse assessed as immobility time at 2 mg/kg, ip by forced swimming test; assay type: functional; conditions: route intraperitoneal
Mus musculus [7] = test: Antidepressant activity in Swiss Albino mouse assessed as immobility time at 0.5 mg/kg, ip by forced swimming test (reference value: 165.6 +/- 03.2 sec); assay type: functional; conditions: route intraperitoneal

SMILES	Time (Mus musculus [1])	Activity (Mus musculus [2])	Kb [3]	Activity (Mus musculus [4])	Activity (Mus musculus [5])	Time (Mus musculus [6])	Time (Mus musculus [7])
CCOc1nc2ccccc2nc1C(=O)N1CCN(c2ccccc2)CC1	134 s	382 score	10000 nM				
CCOc1nc2ccccc2nc1C(=O)N1CCN(c2ccccc2OC)CC1	113.3 s	360 score	100 nM	366 score	351 score	122 s	115.3 s
CCOc1nc2ccccc2nc1C(=O)N1CCN(c2ccc(OC)cc2)CC1	114.6 s	356 score	158 nM	361 score	352 score	121.6 s	159 s
CCOc1nc2ccccc2nc1C(=O)N1CCN(c2ccc(Cl)cc2)CC1	146.6 s	364 score	1000 nM				
CCOc1nc2ccccc2nc1C(=O)N1CCN(c2cccc(Cl)c2)CC1	110.6 s	352 score	251 nM	358 score	361 score	76.6 s	83.6 s
CCOc1nc2ccccc2nc1C(=O)N1CCN(c2cccc(C(F)(F)F)c2)CC1	148 s	356 score	7940 nM				
CCOc1nc2ccccc2nc1C(=O)Nc1cccnc1	144 s	365 score	15800 nM				
CCOc1nc2ccccc2nc1C(=O)N1CCN(Cc2ccccc2)CC1	160 s	366 score	25100 nM				
CCOc1nc2ccccc2nc1C(=O)N1CCN(C)CC1	94 s	350 score	20 nM	356 score	353 score	130 s	125 s
CCOc1nc2ccccc2nc1C(=O)N1CCN(CC)CC1	98 s	360 score	31.6 nM	352 score	349 score	128 s	159.3 s
C=CCN1CCN(C(=O)c2nc3ccccc3nc2OCC)CC1	127 s	360 score	158 nM	352 score	345 score	118 s	152 s
CCOc1nc2ccccc2nc1C(=O)NCCN(C)C	117.7 s	349 score	126 nM	343 score	345 score	96 s	133.6 s
CCOc1nc2ccccc2nc1C(=O)NCCN(CC)CC	162 s	362 score	20000 nM				
CCOc1nc2ccccc2nc1C(=O)NCCc1c[nH]c2ccccc12	104 s	350 score	63.1 nM	355 score	366 score	79.3 s	150.3 s
CCOc1nc2ccccc2nc1C(=O)Nc1ccc(N(CC)CC)cc1	145 s	374 score	10000 nM				
Cc1nccn1CC1CCc2c(c3ccccc3n2C)C1=O (stereo not drawn) [ONDANSETRON]	100.4 s	388 score		400 score	368 score	95.1 s	130.2 s
